Assay [1] has as its system CV-A16. Put plainly: Plaque reduction assay, CV-A16. Type of assay: cell-based, Coxsackievirus A16. Particulars: read-out: IC50 against CV-A16 in plaque reduction assay. Put shortly:
(§1)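 Confluent RD or Vero monolayers were infected with coxsackievirus for 1 h. The inoculum was replaced by DMEM overlay with 1.2% Avicel, 2% FBS and varying test compound concentrations. After 2–3 days, plaques were fixed with 4% formaldehyde, stained with 0.5% crystal violet and counted, and IC50 was calculated. Data are means ± SD.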
For orientation: Plaque reduction counts the foci of infection that form in a cell layer.

Assay [2] relates to CV-A7. The assay is described as follows: Plaque reduction assay, CV-A7. Type of assay: cell-based, Coxsackievirus A7. Particulars: read-out: IC50 against CV-A7 in plaque reduction assay. In a few lines:
as §1

For assay [3], the system named is CV-A6. The assay is described as follows: Plaque reduction assay, CV-A6. Type of assay: cell-based, Coxsackievirus A6. Particulars: read-out: IC50 against CV-A6 in plaque reduction assay. Put shortly: as §1
In assay [4] the test system is CV-A10. The assay is described as follows: Plaque reduction assay, CV-A10 in Vero cells. Type of assay: cell-based, Coxsackievirus A10. Particulars: read-out: IC50 against CV-A10 in plaque reduction assay. In a few lines: as §1
Assay [5] has as its system CV-A10. Put plainly: Plaque reduction assay, CV-A10 in RD cells. Particulars: read-out: IC50 against CV-A10 in plaque reduction assay. Type of assay: cell-based, Coxsackievirus A10. In a few lines: as §1

As a reminder, the IC50 is the concentration at which inhibition is half-maximal.

With `CC(C)C[C@H](NC(=O)OCc1ccccc1)C(=O)N[C@@H](CC1CCNC1=O)C(O)S(=O)(=O)O` (some centres unmarked) [GC376], the IC50 worked out at 180 ± 20 nM in assay [1]; 210 ± 50 nM in assay [2]; 220 ± 20 nM in assay [3]; 1690 ± 620 nM in assay [4]; 240 ± 40 nM in assay [5].

These data come from article PMC10520345 (Current Research in Microbial Sciences, 2023).
